The values that follow come from PMC4823774 (Bioorganic & medicinal chemistry letters, 2016).

Bounds are passed on as bounds.

The target of one series is human mGlu1 (Homo sapiens, UniProt Q13255). As to the kind of experiment: Calcium mobilization mGlu1 PAM assay. The format is cell-based. In short, it runs like this:
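Tetracycline-inducible human mGlu1 T-REx-293 cells, induced overnight at 80,000 cells/well with 50 ng/mL tetracycline. Loaded with 1.15 μM Fluo-4 AM in HBSS/20 mM HEPES/2.5 mM probenecid, 45 min, 37 °C. Half-log dilutions or DMSO preincubated 2.5 min, then EC20 glutamate for 1 min. ECmax glutamate on vehicle wells. Peak minus pre-agonist basal fluorescence; concentration-response curve fitting.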

Series [1] in a line: Rat brain homogenate binding. The format is in vitro ADME.
Series [2] in a line: Rat liver microsome stability and intrinsic clearance. The conditions noted are these: for stability in rat liver microsomes: in words. The format is in vitro ADME.
Series [3] in a line: Human liver microsome stability and intrinsic clearance. The conditions noted are these: for stability in human liver microsomes: in words. The format is in vitro ADME.
The next series concerns CYP. The series can be described thus: CYP profile. The format is in vitro ADME.
A further series is described as follows: Rat plasma stability. In kind it is in vitro ADME.
Another series is described as follows: Human plasma stability. The format is in vitro ADME.
A further series can be described thus: CNS penetration. The conditions noted are these: in vivo.
Series [4] in a line: Clearance in in vitro DMPK assays, species not stated. In kind it is in vitro ADME.

Sequence of human mGlu1 (Q13255 19-1194): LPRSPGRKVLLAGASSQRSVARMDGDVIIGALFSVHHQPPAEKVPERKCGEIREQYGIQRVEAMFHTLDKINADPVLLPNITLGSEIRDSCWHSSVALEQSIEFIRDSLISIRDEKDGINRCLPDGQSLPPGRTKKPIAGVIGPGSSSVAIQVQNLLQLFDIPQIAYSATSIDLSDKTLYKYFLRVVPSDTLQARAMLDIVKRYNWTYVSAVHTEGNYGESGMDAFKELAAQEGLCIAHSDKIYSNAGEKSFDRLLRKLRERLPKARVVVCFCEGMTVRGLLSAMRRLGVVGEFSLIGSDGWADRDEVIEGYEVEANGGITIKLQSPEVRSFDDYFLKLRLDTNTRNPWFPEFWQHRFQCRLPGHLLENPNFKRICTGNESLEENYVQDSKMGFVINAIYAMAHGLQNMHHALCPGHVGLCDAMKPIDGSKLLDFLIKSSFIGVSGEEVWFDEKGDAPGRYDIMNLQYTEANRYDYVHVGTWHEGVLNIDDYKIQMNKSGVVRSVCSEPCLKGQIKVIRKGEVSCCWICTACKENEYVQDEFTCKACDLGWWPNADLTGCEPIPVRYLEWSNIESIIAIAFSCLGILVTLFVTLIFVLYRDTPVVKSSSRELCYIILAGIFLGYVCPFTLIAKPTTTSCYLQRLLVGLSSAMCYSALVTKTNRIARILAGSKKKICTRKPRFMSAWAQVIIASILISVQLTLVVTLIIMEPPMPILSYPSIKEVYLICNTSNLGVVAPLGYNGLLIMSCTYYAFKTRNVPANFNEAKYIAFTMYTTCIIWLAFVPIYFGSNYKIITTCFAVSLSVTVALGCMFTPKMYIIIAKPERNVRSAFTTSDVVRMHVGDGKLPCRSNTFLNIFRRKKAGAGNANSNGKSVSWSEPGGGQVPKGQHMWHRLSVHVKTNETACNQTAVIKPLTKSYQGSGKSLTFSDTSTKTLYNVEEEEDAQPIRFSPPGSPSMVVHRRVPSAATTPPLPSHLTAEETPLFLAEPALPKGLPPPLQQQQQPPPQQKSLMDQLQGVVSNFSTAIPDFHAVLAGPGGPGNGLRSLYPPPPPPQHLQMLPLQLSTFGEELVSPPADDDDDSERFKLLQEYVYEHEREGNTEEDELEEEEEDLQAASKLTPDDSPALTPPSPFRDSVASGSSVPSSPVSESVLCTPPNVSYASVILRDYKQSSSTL

On to `Cc1cccnc1C(=O)Nc1ccc(N2Cc3c(Cl)cccc3C2=O)c(Cl)c1` [22k], for which the EC50 at human mGlu1 was around 1 µM.

Turning to `Cc1ccoc1C(=O)Nc1ccc(N2Cc3c(Cl)cccc3C2=O)c(Cl)c1` [21a, N-(3-chloro-4-(4-chloro-1-oxoisoindolin-2-yl)phenyl)-3-methylfuran-2-carboxamide], in series [1], the brain homogenate binding is above 99%. Moreover, the “stability in rat liver microsomes” value in series [2] was “hydrolytically stable”. Further, the values for the CLhep predicted in series [2] (liver microsomes) and in series [3] (liver microsomes) were 54.1 mL/min/kg and 8.53 mL/min/kg, respectively. Besides, the “stability in human liver microsomes” value in series [3] was “hydrolytically stable”. Besides, on human mGlu1 (calcium mobilization, n=3 in triplicate, tables), the “mGlu1 pEC50 (±SEM)” value was found to be 6.75±0.07. The CLp in “In vivo rat PK” is 11.1 mL/min/kg.

Regarding `Cc1ccoc1C(=O)Nc1ccc(N2CCc3ccccc32)c(Cl)c1` [20h], the “mGlu1 PAM activity (in words)” value on human mGlu1 is “active”.

For `Cc1ccoc1C(=O)Nc1ccc(N2C(=O)Cc3ccccc3C2=O)c(Cl)c1` [compound 17], the “CYP profile (in words)” value with CYP was “clean CYP profile”. The “stability in rat plasma” value in “Rat plasma stability” is given as “unstable”. Moreover, the “stability in human plasma” value in “Human plasma stability” was “unstable”.

Turning to `Cc1ccoc1C(=O)Nc1ccc(N2Cc3c(Cl)cccc3C2=O)cc1F` [22h], at human mGlu1, the EC50 was around 1 µM.

Take `Cc1ccoc1C(=O)Nc1ccc(N2Cc3ccccc3C2)c(Cl)c1` [20f]: the “mGlu1 PAM activity (in words)” value at human mGlu1 is reported as “active”.

`Cc1ccoc1C(=O)Nc1ccc(N2Cc3ccccc3C2=O)c(Cl)c1` [20e]: the “stability in rat liver microsomes” value in series [2] is on record as “complete stability”. Also, the “stability in human liver microsomes” value in series [3] is on record as “complete stability”. Further, the “mGlu1 PAM activity (in words)” value at human mGlu1 is “active”.

As to `Cc1ccoc1C(=O)Nc1ccc(NC(=O)c2ccccc2C(=O)O)c(Cl)c1` [20c], the “CNS penetration (in words)” value in “CNS penetration” is reported as “not CNS penetrant”.

`Cc1ccoc1C(=O)Nc1ccc(N2C(=O)Cc3ccccc32)c(Cl)c1` [20g]: the “mGlu1 PAM activity (in words)” value on human mGlu1 was “inactive”.

For the compound `Cc1ccoc1C(=O)Nc1ccc(N2C(=O)CCc3ccccc32)c(Cl)c1` [compound 19], in “Rat plasma stability”, the “stability in rat plasma” value is reported as “stable”. For the same compound, the “stability in human plasma” value in “Human plasma stability” was “stable”. In addition, the “clearance (in words)” value in series [4] is reported as “supprahepatic”.

As to `Cc1ccoc1C(=O)Nc1ccc(N2C(=O)[C@H]3CCCC[C@H]3C2=O)c(Cl)c1` [20a], the “mGlu1 PAM activity (in words)” value on human mGlu1 was “inactive”.

With `Cc1ccoc1C(=O)Nc1ccc(N2C(=O)[C@@H]3CCCC[C@H]3C2=O)c(Cl)c1` [20b], at human mGlu1, the “mGlu1 PAM activity (in words)” value was “inactive”.
